Assay type in all cases: functional
For test [1], the system named is Rattus norvegicus. The test is described as follows: Effect on hemodynamic parameters in Sprague-Dawley rat heart assessed as end-diastolic pressure at 4 ug/kg/min (reference value: 7.68 to 9.83 mmHg).
For test [2], the system named is Rattus norvegicus. The test is described as follows: Effect on hemodynamic parameters in Sprague-Dawley rat heart assessed as dPdT min at 4 ug/kg/min (reference value: -5462 to -4898 mmHg/s).
The test system of test [3] is Rattus norvegicus. Kind of test: Effect on hemodynamic parameters in Sprague-Dawley rat heart assessed as end-diastolic pressure at 2 ug/kg/min (reference value: 7.68 mmHg).
For test [4], the system named is Rattus norvegicus. The test is described as follows: Positive inotropic activity in Sprague-Dawley rat heart assessed as ejection fraction at 4 ug/kg/min for 3 mins by echocardiographic analysis (reference value: 67.16 to 85.81%). The essentials: (§1)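 Seven-week-old male Sprague-Dawley rats under 1.5 % isoflurane via nosecone. Drug given through a right internal jugular vein central line. Left ventricular fractional shortening and ejection fraction measured by echocardiography with and without sample, expressed as % increase.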

The subject of test [5] is Rattus norvegicus. The test is described as follows: Effect on hemodynamic parameters in Sprague-Dawley rat heart assessed as end-systolic pressure at 8 ug/kg/min (reference value: 87.48 to 97.85 mmHg).
The test system of test [6] is Rattus norvegicus. Kind of test: Positive inotropic activity in Sprague-Dawley rat heart assessed as left ventricular internal diameter end systole at 4 ug/kg/min for 3 mins by echocardiographic analysis (reference value: 2.50 to 4.78 mm). The essentials: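 Male Sprague-Dawley rats, seven weeks old, anaesthetised with 1.5 % isoflurane given by nosecone. Compound infused through the right internal jugular vein, used as a central venous line. Left ventricular dimensions measured by echocardiography.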

Test [7] deals with Rattus norvegicus. The test is described as follows: Effect on hemodynamic parameters in Sprague-Dawley rat heart assessed as end-systolic pressure at 4 ug/kg/min (reference value: 94.65 to 97.85 mmHg).
Test [8] relates to Rattus norvegicus. The test is described as follows: Effect on hemodynamic parameters in Sprague-Dawley rat heart assessed as dPdT min at 2 ug/kg/min (reference value: -5462 mmHg/s).
The test system of test [9] is Rattus norvegicus. Kind of test: Effect on hemodynamic parameters in Sprague-Dawley rat heart assessed as heart rate at 2 ug/kg/min (reference value: 322 bpm).
The subject of test [10] is Rattus norvegicus. The test is described as follows: Effect on hemodynamic parameters in Sprague-Dawley rat heart assessed as heart rate at 16 ug/kg/min (reference value: 274 to 322 bpm).
The subject of test [11] is Rattus norvegicus. Kind of test: Effect on hemodynamic parameters in Sprague-Dawley rat heart assessed as dPdT max at 2 ug/kg/min (reference value: 5214 mmHg/s).
For test [12], the system named is Rattus norvegicus. Kind of test: Effect on hemodynamic parameters in Sprague-Dawley rat heart assessed as heart rate at 4 ug/kg/min (reference value: 260 to 322 bpm).
The test system of test [13] is Rattus norvegicus. The test is described as follows: Effect on hemodynamic parameters in Sprague-Dawley rat heart assessed as dPdT max at 4 ug/kg/min (reference value: 4985 to 5214 mmHg/s).
For test [14], the system named is Rattus norvegicus. Kind of test: Effect on hemodynamic parameters in Sprague-Dawley rat heart assessed as end-systolic pressure at 2 ug/kg/min (reference value: 97.85 mmHg).
The test system of test [15] is Rattus norvegicus. The test is described as follows: Effect on hemodynamic parameters in Sprague-Dawley rat heart assessed as dPdT min at 8 ug/kg/min (reference value: -5462 to -4611 mmHg/s).
For test [16], the system named is Rattus norvegicus. Kind of test: Positive inotropic activity in Sprague-Dawley rat heart assessed as ejection fraction at 8 ug/kg/min for 3 mins by echocardiographic analysis (reference value: 67.16 to 85.81%). The essentials:
as §1

In test [17] the test system is Rattus norvegicus. Kind of test: Positive inotropic activity in Sprague-Dawley rat heart assessed as heart rate at 16 ug/kg/min for 3 mins by echocardiographic analysis (reference value: 281 to 347 bpm).
In test [18] the test system is Rattus norvegicus. Kind of test: Effect on hemodynamic parameters in Sprague-Dawley rat heart assessed as end-systolic pressure at 128 ug/kg/min (reference value: 87.48 mmHg).
In test [19] the test system is Rattus norvegicus. Kind of test: Effect on hemodynamic parameters in Sprague-Dawley rat heart assessed as heart rate at 64 ug/kg/min (reference value: 274 bpm).
Test [20] has as its system Rattus norvegicus. Kind of test: Effect on hemodynamic parameters in Sprague-Dawley rat heart assessed as heart rate at 32 ug/kg/min (reference value: 274 bpm).
Test [21] concerns Rattus norvegicus. The test is described as follows: Effect on hemodynamic parameters in Sprague-Dawley rat heart assessed as end-systolic pressure at 32 ug/kg/min (reference value: 87.48 mmHg).
The test system of test [22] is Rattus norvegicus. Kind of test: Effect on hemodynamic parameters in Sprague-Dawley rat heart assessed as dPdT min at 128 ug/kg/min (reference value: -4611 mmHg/s).
Test [23] has as its system Rattus norvegicus. Kind of test: Effect on hemodynamic parameters in Sprague-Dawley rat heart assessed as dPdT min at 32 ug/kg/min (reference value: -4611 mmHg/s).
Test [24] concerns Rattus norvegicus. The test is described as follows: Effect on hemodynamic parameters in Sprague-Dawley rat heart assessed as end-diastolic pressure at 32 ug/kg/min (reference value: 9.64 mmHg).
The test system of test [25] is Rattus norvegicus. The test is described as follows: Effect on hemodynamic parameters in Sprague-Dawley rat heart assessed as dPdT max at 64 ug/kg/min (reference value: 4162 mmHg/s).
The test system of test [26] is Rattus norvegicus. The test is described as follows: Effect on hemodynamic parameters in Sprague-Dawley rat heart assessed as dPdT max at 32 ug/kg/min (reference value: 4162 mmHg/s).
The test system of test [27] is Rattus norvegicus. The test is described as follows: Effect on hemodynamic parameters in Sprague-Dawley rat heart assessed as dPdT min at 64 ug/kg/min (reference value: -4611 mmHg/s).
Test [28] relates to Rattus norvegicus. The test is described as follows: Effect on hemodynamic parameters in Sprague-Dawley rat heart assessed as end-diastolic pressure at 128 ug/kg/min (reference value: 9.64 mmHg).
Test [29] deals with Rattus norvegicus. Kind of test: Effect on hemodynamic parameters in Sprague-Dawley rat heart assessed as heart rate at 128 ug/kg/min (reference value: 274 bpm).
Test [30] relates to Rattus norvegicus. Kind of test: Effect on hemodynamic parameters in Sprague-Dawley rat heart assessed as end-diastolic pressure at 64 ug/kg/min (reference value: 9.64 mmHg).
Test [31] has as its system Rattus norvegicus. The test is described as follows: Effect on hemodynamic parameters in Sprague-Dawley rat heart assessed as end-systolic pressure at 64 ug/kg/min (reference value: 87.48 mmHg).
The subject of test [32] is Rattus norvegicus. Kind of test: Effect on hemodynamic parameters in Sprague-Dawley rat heart assessed as dPdT max at 128 ug/kg/min (reference value: 4162 mmHg/s).

As for `COC(=O)N1CCN(Cc2cccc(NC(=O)Nc3ccc(C)nc3)c2F)CC1` [OMECAMTIV MECARBIL], the Activity is 7 mmHg in the test on Rattus norvegicus [1]; -6516 mmHg/s in the test with Rattus norvegicus [2]; 7.65 mmHg in the test with Rattus norvegicus [3]; 87.85% with Rattus norvegicus [4]; 104.3 mmHg in the test on Rattus norvegicus [5]; 2.63 mm with Rattus norvegicus [6]. Besides, the Activity in the test with Rattus norvegicus [7] is listed as 108.85 mmHg; in the test on Rattus norvegicus [8], -6628 mmHg/s; in the test with Rattus norvegicus [9], 322 bpm; in the test with Rattus norvegicus [10], 297 bpm; in the test with Rattus norvegicus [11] it was 6320 mmHg/s; with Rattus norvegicus [12] it was 326 bpm. In addition, the Activity in the test on Rattus norvegicus [13] is reported as 6645 mmHg/s; in the test on Rattus norvegicus [14], 109.76 mmHg; in the test on Rattus norvegicus [15], -5547 mmHg/s; with Rattus norvegicus [16], 89.52%; in the test with Rattus norvegicus [17], 367 bpm.
Regarding `O=C(NCCCc1ccccc1)NCc1ccccc1`, the Activity in the test with Rattus norvegicus [18] is given as 113.24 mmHg; with Rattus norvegicus [19], 277 bpm; in the test with Rattus norvegicus [4], 76.44%; with Rattus norvegicus [20] it was 268 bpm; in the test on Rattus norvegicus [5], 96.04 mmHg; in the test with Rattus norvegicus [21], 95.74 mmHg. The Activity is listed as 3.03 mm in the test with Rattus norvegicus [6]; -6346 mmHg/s in the test on Rattus norvegicus [22]; 272 bpm with Rattus norvegicus [10]; -5375 mmHg/s in the test on Rattus norvegicus [23]; 12.26 mmHg with Rattus norvegicus [24]; 5382 mmHg/s in the test on Rattus norvegicus [25]. The Activity with Rattus norvegicus [26] is 4744 mmHg/s; in the test with Rattus norvegicus [27], -6138 mmHg/s; in the test with Rattus norvegicus [28], 24.12 mmHg; with Rattus norvegicus [29], 284 bpm; with Rattus norvegicus [30], 16.85 mmHg; in the test on Rattus norvegicus [31], 108.41 mmHg. Further, the Activity in the test with Rattus norvegicus [15] is listed as -5583 mmHg/s; with Rattus norvegicus [16], 96.1%; in the test with Rattus norvegicus [32], 6146 mmHg/s; in the test on Rattus norvegicus [17] it was 412 bpm.

The record behind these values is ChEMBL document CHEMBL4033651, “Exploration of flexible phenylpropylurea scaffold as novel cardiac myosin activators for the treatment of systolic heart failure” (Eur J Med Chem, 2017).
